Laboratory results from ChEMBL document CHEMBL1130178, “Synthesis and evaluation of novel fluorinated methotrexate derivatives for application to rheumatoid arthritis treatment” (J Med Chem, 1997).
≈ marks a conversion by molar mass, not a printed value.

Tests used:
Mus musculus [1] = species on record: Mus musculus; assay: Compound dose suppressing antibody production by 75% in mice; type: functional
Procedure, shortened: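 Female BDF1 mice (6 weeks old) immunized i.v. with 1 × 10^8 SRBC; sodium salt dissolved in water given orally days 1–3. Serum taken day 7; two-fold serial dilutions in PBS with 5 × 10^-5 M 2-mercaptoethanol mixed with 1% SRBC, 14 h at 25 °C; hemagglutination titer read visually. Dose giving 75% suppression, mg/kg.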

EL4 = assay: Inhibitory growth of EL4 thymoma cell line from C57BL/6 mice; type: functional, cell-based; conditions: Mus musculus
Procedure, shortened: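 EL4 thymoma cells (C57BL/6 origin), 4 × 10^4 per well, exposed to compound in DMSO at final 0–50 μg/mL for 1 day at 37 °C, 5% CO2, humidified air; proliferation then measured.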

T-cell [2] = assay: Inhibitory activity against Con A-stimulated Tcell proliferation.; type: functional, cell-based, Mus musculus
Procedure, shortened: (§1)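 Mouse spleen cells stimulated with mitogen, concanavalin A for T cells or lipopolysaccharide for B cells; inhibition of proliferative response measured, IC50 in ng/mL.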

[3] = Safety index = Ratio of lethal dose / suppressive dose value; type: toxicity; conditions: for selectivity ratio: read-out: Safety index
Procedure, shortened: (§2)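 Female BDF1 mice (6 weeks old) were immunized iv with 1 × 10^8 SRBC, then given the test compound's sodium salt in water per os on days 1–3. Serum was taken on day 7 and serially two-fold diluted in PBS with 5 × 10^-5 M 2-mercaptoethanol. 1% SRBC was added, plates were held 14 h at 25 °C, and hemagglutination titer was read visually. Lethal dose is the dose (mg/kg) at which one mouse died; index = lethal dose / dose giving 75% suppression.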

[4] = Inhibitory activity against LPS-stimulated B cell proliferation.; type: functional, cell-based, Mus musculus; procedure, shortened: as §1
[5] = Compound dose causing lethality in mice; type: toxicity; conditions: mouse, in vivo; procedure, shortened: as §2
[6] = Ratio of LD50 / ED50 value against adjuvant arthritis in rats.; type: functional
Procedure, shortened: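 Female Lewis rats (7 weeks, 140–160 g) sensitized by subcutaneous injection into left hind paw of 0.05 mL liquid paraffin containing 0.5 mg Mycobacterium butyricum. Compound given orally as 0.6% suspension in arabic gum, five days a week from day 1 (12 days total). Uninjected paw volume measured by plethysmometer until day 17; inhibition versus vehicle control gives ED50; index is LD50/ED50.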

[7] = Lethal dose in rats.; type: toxicity; conditions: rat, in vivo
Mus musculus [8] = assay: secondary antibody response in mice at 1.25 mg/kg; type: functional
Procedure, shortened: (§3)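 Female BDF1 mice (6 weeks old) immunized i.v. with 1 × 10^5 SRBC on days 0, 7 and 14; sodium salt in water given orally 5 days/week from day 0 (15 doses). Serum taken day 20; hemagglutination titer by serial two-fold dilution with 1% SRBC, 14 h at 25 °C, read visually; mean log2 titer ± SD.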

Mus musculus [9] = assay: secondary antibody response in mice at 0.625 mg/kg; type: functional; procedure, shortened: as §3
Rattus norvegicus = species on record: Rattus norvegicus; assay: Effect on RA model was examined using adjuvant arthritis in rats.; type: functional
Procedure, shortened: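 Female Lewis rats (7 weeks, 140–160 g) sensitized by s.c. injection into left hind paw of liquid paraffin containing 0.5 mg Mycobacterium butyricum. 0.6% suspension in arabic gum given orally 5 days/week from day 1 (12 doses). Uninjected paw volume measured by plethysmometer until day 17; ED50 from inhibition versus vehicle control.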

Mus musculus [10] = assay: secondary antibody response in mice at 2.5 mg/kg; type: functional; procedure, shortened: as §3
T-cell [11] = assay: Inhibitory activity against Con A-stimulated T cell proliferation.; type: functional, cell-based; conditions: Mus musculus; procedure, shortened: as §1
[12] = Mus musculus, T-cell, read-out: IC50
[13] = Rattus norvegicus, read-out: ED50

Structure (SMILES) | Suppressive dose (Mus musculus [1]) [mg/kg] | IC50 (EL4) [µM] | IC50 (T-cell [2]; t-cell) [ng/mL] | Safety index [3] | IC50 [4] [ng/mL] | Lethal dose [5] [mg/kg] | IC50 (T-cell [2]; [12]) [ng/mL] | selectivity ratio [3] | Ratio [6] | LD50 ([7]; read-out: LD50) [mg/kg] | ED50 (Rattus norvegicus; [13]) [mg/kg] | also measured
Cc1cc(C(=O)N[C@@H](CC(F)C(=O)O)C(=O)O)sc1N(C)Cc1cnc2nc(N)nc(N)c2n1 (stereo in doubt; form 1) | 10 | > 100 | 11.5 (≈ 0.0234 µM) | > 18 | 14.9 (≈ 0.0303 µM) | > 180 |  |  |  |  |  | 
CN(Cc1cnc2nc(N)nc(N)c2n1)c1ccc(C(=O)N[C@@H](CC(F)C(=O)O)C(=O)O)cc1 (stereo in doubt; 2it) | >400 | > 100 | 64.6 (≈ 0.137 µM) |  | 61.5 (≈ 0.13 µM) |  |  |  |  |  |  | 
CCCc1cc(C(=O)N[C@@H](CC(F)C(=O)O)C(=O)O)ccc1NCc1cnc2nc(N)nc(N)c2n1 (stereo in doubt; form 1) | 10 | > 100 |  | 40 | 22.2 (≈ 0.0444 µM) | 200 | 5.3 (≈ 0.0106 µM) |  |  |  |  | 
Nc1nc(N)c2nc(CNc3ccc(C(=O)N[C@@H](CC(F)C(=O)O)C(=O)O)cc3C(F)(F)F)cnc2n1 (stereo in doubt; 2vt) | 5 | > 100 | 16.8 (≈ 0.0319 µM) |  | 19.5 (≈ 0.037 µM) |  |  |  |  |  |  | 
Nc1nc(N)c2nc(CNc3ccc(C(=O)N[C@@H](CC(F)C(=O)O)C(=O)O)cc3C(F)(F)F)cnc2n1 (stereo in doubt; 2ve) |  |  | 8 (≈ 0.0152 µM) |  | 14.3 (≈ 0.0272 µM) |  |  |  |  |  |  | 
Nc1nc(N)c2nc(CNc3ccc(C(=O)N[C@@H](CC(F)C(=O)O)C(=O)O)cc3Cl)cnc2n1 (stereo partly drawn) | 0.8 | > 100 |  |  | 11.8 (≈ 0.0239 µM) | 80 | 4.3 (≈ 0.00872 µM) | 100 |  |  |  | 
CCc1cc(C(=O)N[C@@H](CC(F)C(=O)O)C(=O)O)ccc1NCc1cnc2nc(N)nc(N)c2n1 (stereo in doubt; form 1) | 1.25 | > 100 |  |  | 9.7 (≈ 0.0199 µM) | 100 | 3.8 (≈ 0.00781 µM) | 160 | 25 | 20 | 0.8 | Log2 (Mus musculus [8]; 1.25 mg/kg): 3.8; Log2 (Mus musculus [9]; 0.625 mg/kg): 4.8; Log2 (Mus musculus [10]; 2.5 mg/kg): 3.2
Cc1cc(C(=O)N[C@@H](CC(F)C(=O)O)C(=O)O)ccc1NCc1cnc2nc(N)nc(N)c2n1 (stereo in doubt; form 2) | 1.25 |  | 10.7 (≈ 0.0226 µM) | 80 | 16.5 (≈ 0.0349 µM) | 100 |  |  |  |  |  | 
CN(Cc1cnc2nc(N)nc(N)c2n1)c1ccc(C(=O)N[C@@H](CCC(=O)O)C(=O)O)cc1 [METHOTREXATE] | 0.625 | 1.57 |  |  | 12.5 (≈ 0.0275 µM) | 40 |  | 64 |  | 0.82 | 0.058 | Safety index [6]: 14.1; Log2 (Mus musculus [8]): 4.2; Log2 (Mus musculus [9]): 5.4; Log2 (Mus musculus [10]): 4; IC50 (T-cell [11]): 6.1 ng/mL (≈ 0.0134 µM)
Nc1nc(N)c2nc(CNc3ccc(C(=O)N[C@@H](CC(F)C(=O)O)C(=O)O)cc3Br)cnc2n1 (stereo partly drawn) | 5 | > 100 |  |  | 8.2 (≈ 0.0153 µM) | > 200 | 2.1 (≈ 0.00391 µM) | > 80 | 46.5 | 20 | 0.43 | 
CCc1cc(C(=O)N[C@@H](CC(F)C(=O)O)C(=O)O)ccc1NCc1cnc2nc(N)nc(N)c2n1 (stereo in doubt; form 2) | 2.5 |  | 3.2 (≈ 0.00658 µM) | 120 | 9.2 (≈ 0.0189 µM) | 150 |  |  | 12.2 |  |  | LD50 [7]: 10.9 mg/kg; Log2 (Mus musculus [8]; 1.25 mg/kg): 5.2; Log2 (Mus musculus [9]; 0.625 mg/kg): 5.4; ED50 (Rattus norvegicus): 0.89 mg/kg; Log2 (Mus musculus [10]; 2.5 mg/kg): 4.6
Nc1nc(N)c2nc(CNc3ccc(C(=O)N[C@@H](CC(F)C(=O)O)C(=O)O)cc3F)cnc2n1 (stereo partly drawn) | 1.25 | > 100 |  |  | 22.7 (≈ 0.0476 µM) | 200 | 9.4 (≈ 0.0197 µM) | 160 | 46.8 | 29 | 0.62 | Log2 (Mus musculus [8]): 6.8; Log2 (Mus musculus [9]): 6.2; Log2 (Mus musculus [10]): 5.2
CN(Cc1cnc2nc(N)nc(N)c2n1)c1ccc(C(=O)N[C@@H](CC(F)C(=O)O)C(=O)O)cc1 (stereo in doubt; 2ie) | 50 |  | 25.9 (≈ 0.0548 µM) |  | 21 (≈ 0.0445 µM) | 600 |  | 12 |  |  |  | 
Cc1cc(C(=O)N[C@@H](CC(F)C(=O)O)C(=O)O)ccc1NCc1cnc2nc(N)nc(N)c2n1 (stereo in doubt; form 1) | 0.31 | > 100 |  |  | 9.9 (≈ 0.021 µM) | 12.5 | 7.8 (≈ 0.0165 µM) | 40 |  |  |  | 
Cc1cc(C(=O)N[C@@H](CC(F)C(=O)O)C(=O)O)sc1N(C)Cc1cnc2nc(N)nc(N)c2n1 (stereo in doubt; form 2) | 5 |  | 3.8 (≈ 0.00772 µM) | 60 | 5.1 (≈ 0.0104 µM) | 150 |  |  | 57.5 | 46 | 0.8 | 
